Reference: ChEMBL document CHEMBL2311431, “Synthesis and biological evaluation of some 5-arylidene-2-(1,3-thiazol-2-ylimino)-1,3-thiazolidin-4-ones as dual anti-inflammatory/antimicrobial agents” (Bioorg Med Chem, 2013)
Values after ≈ are worked out from the molar mass of the structure shown. Active and inactive are the calls of the source. The calls are words filed in the database; no cut-off is given here.

Key:
Glycine max = assay: (§1) Inhibition of soybean lipoxygenase assessed as inhibition of sodium linolate conversion to 13-hydroperoxylinoleic acid after 4 mins by spectrophotometry
Bacillus cereus [1] = assay: Bactericidal activity against Bacillus cereus clinical isolate after 72 hrs by serial subcultivation method; assay type: functional
Micrococcus flavus [2] = assay: Antibacterial activity against Micrococcus flavus ATCC 10240 after 24 hr by microdilution test; assay type: functional; details: ATCC 10240, 24 h
Summary of the method: (§2)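 Broth microdilution in LB medium, about 1.0×10^4 cfu per well; compounds from 1 mg/ml stocks in 5% DMSO. Incubated 24 h. MIC is the lowest concentration with no visible growth under a binocular microscope. Run in duplicate, repeated three times.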

Mus musculus [3] = assay: Acute toxicity in AKR mouse up to 0.5 mmol/kg, ip; assay type: organism-based; details: in vivo
Escherichia coli [4] = assay: Bactericidal activity against Escherichia coli ATCC 35210 after 72 hrs by serial subcultivation method; assay type: functional; details: ATCC 35210, 72 h
Micrococcus flavus [5] = assay: Bactericidal activity against Micrococcus flavus ATCC 10240 after 72 hrs by serial subcultivation method; assay type: functional; details: ATCC 10240, 72 h
Pseudomonas aeruginosa [6] = assay: Bactericidal activity against Pseudomonas aeruginosa ATCC 27853 after 72 hrs by serial subcultivation method; assay type: functional; details: ATCC 27853, 72 h
Trichoderma viride [7] = assay: Fungicidal activity against Trichoderma viride IAM 5061 after 72 hrs by serial subcultivation method; assay type: functional; details: IAM 5061, 72 h
Listeria monocytogenes [8] = assay: Bactericidal activity against Listeria monocytogenes NCTC 7973 after 72 hrs by serial subcultivation method; assay type: functional; details: NCTC 7973, 72 h
Staphylococcus aureus [9] = assay: Antibacterial activity against Staphylococcus aureus ATCC 6538 after 24 hr by microdilution test; assay type: functional; details: ATCC 6538, 24 h; summary of the method: as §2
Trichoderma viride [10] = assay: Antifungal activity against Trichoderma viride IAM 5061 after 72 hrs by serial dilution technique; assay type: functional; details: IAM 5061, 72 h
Summary of the method: (§3)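 Serial dilution in malt broth; compounds from 1 mg/ml stocks in 5% DMSO; 72 h at 28 °C. MIC is the lowest concentration with no visible growth under a binocular microscope. Run in duplicate, repeated three times.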

Pseudomonas aeruginosa [11] = assay: Antibacterial activity against Pseudomonas aeruginosa ATCC 27853 after 24 hr by microdilution test; assay type: functional; details: ATCC 27853, 24 h; summary of the method: as §2
Listeria monocytogenes [12] = assay: Antibacterial activity against Listeria monocytogenes NCTC 7973 after 24 hr by microdilution test; assay type: functional; details: NCTC 7973, 24 h; summary of the method: as §2
Penicillium ochrochloron [13] = assay: Antifungal activity against Penicillium ochrochloron ATCC 9112 after 72 hrs by serial dilution technique; assay type: functional; details: ATCC 9112, 72 h; summary of the method: as §3
Bacillus cereus [14] = assay: Antibacterial activity against Bacillus cereus clinical isolate after 24 hr by microdilution test; assay type: functional; summary of the method: as §2
Aspergillus fumigatus [15] = assay: Fungicidal activity against Aspergillus fumigatus after 72 hrs by serial subcultivation method; assay type: functional
[16] = biological target: T1, Prostaglandin G/H synthase 1 (Ovis aries, UniProt P05979); assay: (§4) Inhibition of ovine COX1 assessed as inhibition of PGF2a production by enzyme immunoassay
T1 sequence (P05979 whole entry): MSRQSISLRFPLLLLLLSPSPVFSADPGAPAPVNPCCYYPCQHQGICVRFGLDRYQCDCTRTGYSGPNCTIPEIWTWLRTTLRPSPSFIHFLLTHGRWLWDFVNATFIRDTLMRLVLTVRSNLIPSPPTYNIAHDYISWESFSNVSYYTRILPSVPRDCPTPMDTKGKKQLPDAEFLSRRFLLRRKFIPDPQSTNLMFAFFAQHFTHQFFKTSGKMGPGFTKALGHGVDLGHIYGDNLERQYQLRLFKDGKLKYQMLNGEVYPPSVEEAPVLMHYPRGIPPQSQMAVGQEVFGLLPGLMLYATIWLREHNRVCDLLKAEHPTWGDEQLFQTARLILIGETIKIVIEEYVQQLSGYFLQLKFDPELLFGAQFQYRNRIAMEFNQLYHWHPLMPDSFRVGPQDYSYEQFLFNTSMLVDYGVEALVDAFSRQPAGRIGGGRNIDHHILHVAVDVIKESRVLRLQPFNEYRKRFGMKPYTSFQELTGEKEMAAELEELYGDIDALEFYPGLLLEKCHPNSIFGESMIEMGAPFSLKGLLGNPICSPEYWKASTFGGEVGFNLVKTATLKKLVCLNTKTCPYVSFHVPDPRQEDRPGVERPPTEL
Summary of the method: (§5)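 Ovine COX-1 from a commercial screening kit, tested with 0.1 µM arachidonic acid, which is below the saturating level. COX-derived PGH2 is reduced by SnCl2 to PGF2a, quantified by enzyme immunoassay with a broad prostaglandin antibody. At least triplicate.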

[17] = biological target: T2, Prostaglandin G/H synthase 1 (Ovis aries) (UniProt P05979); assay: as §4; parameters: concentration or dose not given beside the values; details: concentration not given here; summary of the method: as §5
T2 sequence (whole entry): T1 sequence (P05979 whole entry)

Aspergillus flavus [18] = assay: Antifungal activity against Aspergillus flavus ATCC 9643 after 72 hrs by serial dilution technique; assay type: functional; details: ATCC 9643, 72 h; summary of the method: as §3
Staphylococcus aureus [19] = assay: Bactericidal activity against Staphylococcus aureus ATCC 6538 after 72 hrs by serial subcultivation method; assay type: functional; details: ATCC 6538, 72 h
Talaromyces funiculosus [20] = assay: Antifungal activity against Penicillium funiculosum ATCC 36839 after 72 hrs by serial dilution technique; assay type: functional; details: ATCC 36839, 72 h; summary of the method: as §3
Escherichia coli [21] = assay: Antibacterial activity against Escherichia coli ATCC 35210 after 24 hr by microdilution test; assay type: functional; details: ATCC 35210, 24 h; summary of the method: as §2
Aspergillus flavus [22] = assay: Fungicidal activity against Aspergillus flavus ATCC 9643 after 72 hrs by serial subcultivation method; assay type: functional; details: ATCC 9643, 72 h
Talaromyces funiculosus [23] = assay: Fungicidal activity against Penicillium funiculosum ATCC 36839 after 72 hrs by serial subcultivation method; assay type: functional; details: ATCC 36839, 72 h
Aspergillus niger [24] = assay: Antifungal activity against Aspergillus niger ATCC 6275 after 72 hrs by serial dilution technique; assay type: functional; details: ATCC 6275, 72 h; summary of the method: as §3
Aspergillus niger [25] = assay: Fungicidal activity against Aspergillus niger ATCC 6275 after 72 hrs by serial subcultivation method; assay type: functional; details: ATCC 6275, 72 h
Penicillium ochrochloron [26] = assay: Fungicidal activity against Penicillium ochrochloron ATCC 9112 after 72 hrs by serial subcultivation method; assay type: functional; details: ATCC 9112, 72 h
Mus musculus [27] = assay: Antiinflammatory activity in AKR mouse assessed as inhibition of carrageenan-induced paw edema at 0.01 mmol/kg, ip measured after 3.5 hrs of carrageenan-challenge; assay type: functional
Summary of the method: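 AKR mice of both sexes (pregnant females excluded), 6-10 per group, fasted during the experiment. Edema induced by intradermal 0.05 mL of 2% carrageenin into the right hind paw. Compound given at 0.01 mmol/kg ip, suspended in water with Tween-80, at the same time as carrageenin.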

Aspergillus fumigatus [28] = assay: Antifungal activity against Aspergillus fumigatus after 72 hrs by serial dilution technique; assay type: functional; summary of the method: as §3
[29] = as §1; parameters: species or system Glycine max; details: read-out: IC50

SMILES | inhibition (Glycine max) | MBC (Bacillus cereus [1]) | MIC (Micrococcus flavus [2]) | Activity (Mus musculus [3]) | MBC (Escherichia coli [4]) | MBC (Micrococcus flavus [5]) | MBC (Pseudomonas aeruginosa [6]) | MFC (Trichoderma viride [7]) | MBC (Listeria monocytogenes [8]) | MIC (Staphylococcus aureus [9]) | MIC (Trichoderma viride [10]) | MIC (Pseudomonas aeruginosa [11]) | MIC (Listeria monocytogenes [12]) | MIC (Penicillium ochrochloron [13]) | MIC (Bacillus cereus [14]) | MFC (Aspergillus fumigatus [15]) | inhibition [17] | MIC (Aspergillus flavus [18]) | MBC (Staphylococcus aureus [19]) | inhibition in vivo at 10 µmol/kg (Mus musculus [27]) | other results
O=C1N/C(=N\c2nccs2)S/C1=C\c1cc(Br)ccc1O | inactive | 34 µM (≈ 13 µg/mL) | 34 µM (≈ 13 µg/mL) | Non-toxic | 137 µM (≈ 52.4 µg/mL) | 68 µM (≈ 26 µg/mL) | 34 µM (≈ 13 µg/mL) | 17 µM (≈ 6.5 µg/mL) | 34 µM (≈ 13 µg/mL) | 34 µM (≈ 13 µg/mL) | 8.5 µM (≈ 3.25 µg/mL) | 17 µM (≈ 6.5 µg/mL) | 17 µM (≈ 6.5 µg/mL) | 17 µM (≈ 6.5 µg/mL) | 9 µM (≈ 3.44 µg/mL) | 34 µM (≈ 13 µg/mL) | 73% | 34 µM (≈ 13 µg/mL) | 68 µM (≈ 26 µg/mL) | 54.4% | IC50 [16]: 65 µM; MIC (Talaromyces funiculosus [20]): 17 µM (≈ 6.5 µg/mL); MIC (Escherichia coli [21]): 68 µM (≈ 26 µg/mL); MFC (Aspergillus flavus [22]): 68 µM (≈ 26 µg/mL); MFC (Talaromyces funiculosus [23]): 34 µM (≈ 13 µg/mL); MIC (Aspergillus niger [24]): 34 µM (≈ 13 µg/mL); MFC (Aspergillus niger [25]): 68 µM (≈ 26 µg/mL); MFC (Penicillium ochrochloron [26]): 34 µM (≈ 13 µg/mL); MIC (Aspergillus fumigatus [28]): 17 µM (≈ 6.5 µg/mL)
O=C1N/C(=N\c2nccs2)S/C1=C\c1cccc(F)c1 | 72% | 32.7 µM (≈ 9.99 µg/mL) | 65.4 µM (≈ 20 µg/mL) | Non-toxic | 65.4 µM (≈ 20 µg/mL) | 81.9 µM (≈ 25 µg/mL) | 32.7 µM (≈ 9.99 µg/mL) | 65.4 µM (≈ 20 µg/mL) | 98.2 µM (≈ 30 µg/mL) | 32.7 µM (≈ 9.99 µg/mL) | 32.7 µM (≈ 9.99 µg/mL) | 24.6 µM (≈ 7.51 µg/mL) | 81.9 µM (≈ 25 µg/mL) | 32.7 µM (≈ 9.99 µg/mL) | 24.6 µM (≈ 7.51 µg/mL) | 49.1 µM (≈ 15 µg/mL) | 42% | 32.7 µM (≈ 9.99 µg/mL) | 65.4 µM (≈ 20 µg/mL) | 56.6% | IC50 [29]: 90 µM; MIC (Talaromyces funiculosus [20]): 32.7 µM (≈ 9.99 µg/mL); MIC (Escherichia coli [21]): 32.7 µM (≈ 9.99 µg/mL); MFC (Aspergillus flavus [22]): 65.4 µM (≈ 20 µg/mL); MFC (Talaromyces funiculosus [23]): 65.4 µM (≈ 20 µg/mL); MIC (Aspergillus niger [24]): 32.7 µM (≈ 9.99 µg/mL); MFC (Aspergillus niger [25]): 65.4 µM (≈ 20 µg/mL); MFC (Penicillium ochrochloron [26]): 65.4 µM (≈ 20 µg/mL); MIC (Aspergillus fumigatus [28]): 32.7 µM (≈ 9.99 µg/mL)
O=C1N/C(=N\c2nccs2)S/C1=C\c1cccc(O)c1 | 35% |  |  | Non-toxic |  |  |  |  |  |  |  |  |  |  |  |  | 98% |  |  | 33.7% | IC50 [29]: > 150 µM; IC50 [16]: 16 µM
O=C1N/C(=N\c2nc(-c3ccccc3)cs2)S/C1=C\c1cccc(Cl)c1 |  | 25.2 µM (≈ 10 µg/mL) | 25.2 µM (≈ 10 µg/mL) | Non-toxic | 50.4 µM (≈ 20.1 µg/mL) | 50.4 µM (≈ 20.1 µg/mL) | 50.4 µM (≈ 20.1 µg/mL) | 25.2 µM (≈ 10 µg/mL) | 50.4 µM (≈ 20.1 µg/mL) | 25.2 µM (≈ 10 µg/mL) | 12.6 µM (≈ 5.01 µg/mL) | 25.2 µM (≈ 10 µg/mL) | 25.2 µM (≈ 10 µg/mL) | 19 µM (≈ 7.56 µg/mL) | 25.2 µM (≈ 10 µg/mL) | 25.2 µM (≈ 10 µg/mL) | 65% | 19 µM (≈ 7.56 µg/mL) | 50.4 µM (≈ 20.1 µg/mL) | 51% | IC50 [29]: 88 µM; MIC (Talaromyces funiculosus [20]): 19 µM (≈ 7.56 µg/mL); MIC (Escherichia coli [21]): 25.2 µM (≈ 10 µg/mL); MFC (Aspergillus flavus [22]): 25.2 µM (≈ 10 µg/mL); MFC (Talaromyces funiculosus [23]): 25.2 µM (≈ 10 µg/mL); MIC (Aspergillus niger [24]): 19 µM (≈ 7.56 µg/mL); MFC (Aspergillus niger [25]): 25.2 µM (≈ 10 µg/mL); MFC (Penicillium ochrochloron [26]): 25.2 µM (≈ 10 µg/mL); MIC (Aspergillus fumigatus [28]): 19 µM (≈ 7.56 µg/mL)
